Source: ChEMBL document CHEMBL1759883, “Synthesis and biological evaluation of indazole derivatives” (Eur J Med Chem, 2011)

Assays:
[1] = biological target: Nitric oxide synthase, inducible (Rattus norvegicus) (UniProt Q06518); test: Inhibition of iNOS in LPS-stimulated Wistar rat lung assessed as inhibition of [3H]L-arginine to [3H]L-citrulline conversion at 1 mM by liquid scintillation counting
Procedure, shortened: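 Lungs from male Wistar rats (220–250 g) taken 6 h after i.v. LPS (10 mg/kg in saline), homogenized in Tris buffer pH 7.6 with protease inhibitors, and spun at 2500g. The supernatant was incubated 30 min at 37 °C with 10 µM L-arginine plus 40 nM L-³H-arginine, cofactors, 0.75 mM NADPH (final) and 10 mM EDTA. ³H-citrulline was isolated on Dowex-50W; compounds at 1 mM.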

[2] = biological target: Nitric oxide synthase 1 (Rattus norvegicus) (UniProt P29476); test: Inhibition of nNOS in untreated Wistar rat striata assessed as inhibition of [3H]L-arginine to [3H]L-citrulline conversion at 1 mM by liquid scintillation counting
[3] = biological target: Nitric oxide synthase 1 (Rattus norvegicus, UniProt P29476); test: Inhibition of nNOS in untreated Wistar rat striata assessed as inhibition of [3H]L-arginine to [3H]L-citrulline conversion by liquid scintillation counting
[4] = organism: Rattus norvegicus; test: Selectivity ratio of inhibition of iNOS in Wistar rat lung to inhibition of nNOS in Wistar rat striata

Nitric oxide synthase 1 (Rattus norvegicus), sequence (P29476 whole entry): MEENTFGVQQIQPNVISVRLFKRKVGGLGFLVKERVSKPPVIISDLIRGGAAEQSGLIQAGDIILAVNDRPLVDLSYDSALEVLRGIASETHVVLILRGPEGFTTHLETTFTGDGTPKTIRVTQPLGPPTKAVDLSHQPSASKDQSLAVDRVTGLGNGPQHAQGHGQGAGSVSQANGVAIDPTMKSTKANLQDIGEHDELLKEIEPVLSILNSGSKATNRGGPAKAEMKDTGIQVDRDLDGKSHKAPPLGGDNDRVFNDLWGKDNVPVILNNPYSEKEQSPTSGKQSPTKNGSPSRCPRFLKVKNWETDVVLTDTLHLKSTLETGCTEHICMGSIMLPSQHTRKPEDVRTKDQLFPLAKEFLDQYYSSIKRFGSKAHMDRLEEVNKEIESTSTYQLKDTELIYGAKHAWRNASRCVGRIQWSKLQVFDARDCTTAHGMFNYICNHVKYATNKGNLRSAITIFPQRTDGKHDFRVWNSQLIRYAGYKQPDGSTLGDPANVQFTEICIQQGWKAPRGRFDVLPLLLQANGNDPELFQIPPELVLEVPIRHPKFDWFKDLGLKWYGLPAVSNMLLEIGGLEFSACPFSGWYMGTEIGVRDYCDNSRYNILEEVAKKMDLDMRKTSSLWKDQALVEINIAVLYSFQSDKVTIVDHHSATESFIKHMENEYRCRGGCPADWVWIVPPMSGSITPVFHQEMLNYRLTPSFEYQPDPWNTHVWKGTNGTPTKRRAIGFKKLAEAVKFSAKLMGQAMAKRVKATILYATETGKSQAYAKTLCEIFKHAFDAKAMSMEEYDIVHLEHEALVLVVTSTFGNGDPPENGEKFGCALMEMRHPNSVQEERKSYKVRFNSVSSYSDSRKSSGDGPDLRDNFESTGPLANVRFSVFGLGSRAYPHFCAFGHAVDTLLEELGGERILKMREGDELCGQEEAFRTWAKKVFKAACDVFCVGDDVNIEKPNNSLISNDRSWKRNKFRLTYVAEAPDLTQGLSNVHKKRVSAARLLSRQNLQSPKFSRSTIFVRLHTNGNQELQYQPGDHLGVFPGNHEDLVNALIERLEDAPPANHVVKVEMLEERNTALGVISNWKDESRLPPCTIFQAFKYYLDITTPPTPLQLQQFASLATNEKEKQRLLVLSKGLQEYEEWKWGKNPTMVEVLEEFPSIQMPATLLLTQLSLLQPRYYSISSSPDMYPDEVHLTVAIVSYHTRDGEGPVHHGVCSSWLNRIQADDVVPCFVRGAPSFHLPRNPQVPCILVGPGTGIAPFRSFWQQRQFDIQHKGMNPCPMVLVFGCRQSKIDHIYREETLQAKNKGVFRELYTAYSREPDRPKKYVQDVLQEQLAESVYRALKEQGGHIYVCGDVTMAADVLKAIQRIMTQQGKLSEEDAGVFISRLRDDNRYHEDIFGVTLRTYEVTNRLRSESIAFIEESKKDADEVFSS
Nitric oxide synthase, inducible (Rattus norvegicus), sequence (Q06518 whole entry): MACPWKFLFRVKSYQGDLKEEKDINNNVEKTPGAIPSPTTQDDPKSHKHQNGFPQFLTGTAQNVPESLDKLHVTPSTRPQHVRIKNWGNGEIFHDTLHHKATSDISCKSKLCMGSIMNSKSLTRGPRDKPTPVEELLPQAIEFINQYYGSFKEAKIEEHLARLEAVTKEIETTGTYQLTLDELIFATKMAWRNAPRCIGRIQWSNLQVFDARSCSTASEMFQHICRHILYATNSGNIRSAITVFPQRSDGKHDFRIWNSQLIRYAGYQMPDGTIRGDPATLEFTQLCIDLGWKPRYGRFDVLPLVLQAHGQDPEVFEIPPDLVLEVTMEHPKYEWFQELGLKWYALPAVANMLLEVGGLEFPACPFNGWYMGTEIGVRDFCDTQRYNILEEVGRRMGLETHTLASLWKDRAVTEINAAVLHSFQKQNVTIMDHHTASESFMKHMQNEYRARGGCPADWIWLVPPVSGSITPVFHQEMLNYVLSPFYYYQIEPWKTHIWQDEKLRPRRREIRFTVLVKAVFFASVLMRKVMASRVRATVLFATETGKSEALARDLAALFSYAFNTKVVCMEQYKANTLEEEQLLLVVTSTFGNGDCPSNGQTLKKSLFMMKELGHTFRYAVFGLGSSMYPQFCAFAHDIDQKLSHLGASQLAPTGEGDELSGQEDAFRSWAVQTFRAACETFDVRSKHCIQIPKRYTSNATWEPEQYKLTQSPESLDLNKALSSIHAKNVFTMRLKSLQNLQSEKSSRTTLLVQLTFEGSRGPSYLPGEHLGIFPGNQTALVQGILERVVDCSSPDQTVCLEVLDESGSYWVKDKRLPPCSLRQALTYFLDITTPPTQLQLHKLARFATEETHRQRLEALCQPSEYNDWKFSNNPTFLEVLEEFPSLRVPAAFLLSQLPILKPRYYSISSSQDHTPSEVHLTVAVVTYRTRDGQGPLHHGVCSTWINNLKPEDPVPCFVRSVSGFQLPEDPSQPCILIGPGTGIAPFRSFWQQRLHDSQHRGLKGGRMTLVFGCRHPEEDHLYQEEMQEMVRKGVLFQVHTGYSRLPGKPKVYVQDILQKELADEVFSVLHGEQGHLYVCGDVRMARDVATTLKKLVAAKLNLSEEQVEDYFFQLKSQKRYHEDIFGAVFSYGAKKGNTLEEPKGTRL
Nitric oxide synthase 1, sequence (P29476 whole entry): as the sequence (P29476 whole entry) above

| IC50 [3] [mM] | SMILES | inhibition [1] [%] | inhibition [2] [%] | Ratio [4] |
| --- | --- | --- | --- | --- |
|  | COC(=O)c1c(F)c(F)c(F)c2c(O)n[nH]c12 | 49.6 | 5.1 |  |
|  | COc1cccc2c[nH]nc12 | 70 |  |  |
|  | Cc1n[nH]c2ccccc12 | 77.4 | 33.7 |  |
|  | Cc1n[nH]c2c(F)c(F)ccc12 | 69.2 | 58.4 |  |
|  | Cc1n[nH]c2c(F)c(F)c([N+](=O)[O-])cc12 | 95.6 | 85.4 |  |
|  | Cc1n[nH]c2cc(F)cc(F)c12 | 74.3 | 52.1 |  |
|  | Oc1n[nH]c2c(F)c(F)ccc12 | 89.1 | 57.1 |  |
|  | N#Cc1cccc2cn[nH]c12 | 80 | 88 |  |
|  | CCOC(=O)c1c(F)c(F)c2[nH]nc(O)c2c1F | 51.8 | 2.5 |  |
|  | CCOC(=O)c1c(F)c(F)c2c(O)n[nH]c2c1F | 53.5 | 10.2 |  |
|  | COC(=O)c1c(F)c(F)c2[nH]nc(O)c2c1F | 48.9 | 13.3 |  |
|  | CCOC(=O)c1c(F)c(F)c(F)c2[nH]nc(O)c12 | 38.7 | 1.2 |  |
| > 1 | O=c1[nH][nH]c2ccccc12 |  |  |  |
|  | O=C(O)c1c(F)c(F)c(F)c2c(O)n[nH]c12 | 40.7 | 11.1 |  |
|  | Cc1n[nH]c2c([N+](=O)[O-])c(F)cc(F)c12 | 92 | 90 |  |
|  | O=C(O)c1c(F)c(F)c2c(O)n[nH]c2c1F | 42 | 5.4 |  |
|  | O=C(O)c1c(F)c(F)c2[nH]nc(O)c2c1F | 16.3 | 12.1 |  |
|  | Fc1c(F)c(F)c2[nH]ncc2c1F | 98.7 | 43.3 | 2 |
|  | COC(=O)c1c(F)c(F)c(F)c2[nH]nc(O)c12 | 22.6 | 6.3 |  |
|  | COC(=O)c1c(F)c(F)c2c(O)n[nH]c2c1F | 46.2 | 19.7 |  |
|  | O=C(O)c1c(F)c(F)c(F)c2[nH]nc(O)c12 | 62.6 | 1.8 | 35 |
|  | Fc1c(F)c(F)c(-c2n[nH]c3c(F)c(F)c(F)c(F)c23)c(F)c1F |  |  | 10 |
|  | O=[N+]([O-])c1c(F)cc(F)c2c(O)n[nH]c12 | 91 | 14.9 | 6 |
|  | Oc1n[nH]c2cc(F)cc(F)c12 | 48.1 | 11.1 |  |
|  | O=[N+]([O-])c1cccc2c(O)n[nH]c12 | 8.2 | 18.9 |  |
|  | c1ccc2[nH]ncc2c1 | 45 | 11.2 |  |
|  | CCc1n[nH]c2ccccc12 |  | 18.8 |  |
|  | CCOC(=O)c1c(F)c(F)c(F)c2c(O)n[nH]c12 | 43.7 | 5.6 |  |
|  | Oc1n[nH]c2ccccc12 | 55.1 | 31.4 |  |
|  | FC(F)(F)c1n[nH]c2ccccc12 | 80.1 | 69.9 |  |
